Source: ChEMBL document CHEMBL3580618, “New trisubstituted 1,2,4-triazoles as ghrelin receptor antagonists” (Bioorg Med Chem Lett, 2015)
pIC50: −log10 of the molar value.

Tests used:
[1] = target: T1, Growth hormone secretagogue receptor type 1 (Homo sapiens, UniProt Q92847); assay: Antagonist activity at human GSHR1a expressed in mouse LTK cells assessed as inhibition of ghrelin-induced reporter gene expression after 6 hrs by CRE/luciferase reporter gene assay; format: functional, cell-based
Method in brief: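 Mouse LTK cells stably expressing human GHS-R1a with luciferase reporter under CRE elements and CMV minimal promoter. Cells incubated 6 h with 1 µM rolipram, test compound at various concentrations and saturating ghrelin. Cells then lysed and bioluminescence read. % inhibition: ghrelin-treated cells = 0%, untreated cells = 100%. Quadruplicate points. IC50 from one experiment for weaker compounds, mean of at least two experiments for nanomolar ones.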

[2] = Retention time of the compound by HPLC analysis; format: physicochemical
[3] = target: T1, Growth hormone secretagogue receptor type 1; assay: Antagonist activity at GHSR1a (unknown origin) assessed as inhibition of ghrelin-induced intracellular calcium mobilization; format: functional, cell-based
Method in brief: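 GHS-R1a-expressing cells; [Ca2+]i mobilization read. Compounds failing to raise calcium above 10% of maximal response (100% = 10^-7 M ghrelin) at 10^-5 M were treated as antagonists. […] One experiment, mean points from quadruplicate measurements.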

[4] = Retention time of the compound by LC-MS analysis; format: physicochemical
[5] = target: T1, Growth hormone secretagogue receptor type 1; assay: Displacement of 125I-[His9]-ghrelin from human GHSR1a expressed in LLC-PK1 cells by competitive binding assay; format: cell-based

T1 sequence (Q92847 whole entry): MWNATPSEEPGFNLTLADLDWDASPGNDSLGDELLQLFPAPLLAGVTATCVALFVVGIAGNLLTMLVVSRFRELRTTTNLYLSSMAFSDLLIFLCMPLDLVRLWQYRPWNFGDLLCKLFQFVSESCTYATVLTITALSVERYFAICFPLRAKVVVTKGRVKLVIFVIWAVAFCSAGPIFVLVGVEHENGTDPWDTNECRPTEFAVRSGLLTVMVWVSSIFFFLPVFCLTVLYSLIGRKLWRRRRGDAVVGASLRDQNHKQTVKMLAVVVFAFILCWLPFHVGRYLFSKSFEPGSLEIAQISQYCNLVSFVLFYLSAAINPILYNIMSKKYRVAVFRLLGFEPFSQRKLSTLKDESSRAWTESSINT

SMILES | pIC50 [1] | Retention_time [2] [min] | pIC50 [3] | Retention_time [4] [min] | pIC50 [5]
COc1ccc(Cn2c(CCc3ccccc3)nnc2[C@@H](Cc2c[nH]c3ccccc23)NC(=O)c2nccc3ccccc23)cc1 | 7.14 | 1.93 | 7.09 | 1.85 | 6.82
COc1ccc(Cn2c(CCc3ccccc3)nnc2[C@@H](Cc2c[nH]c3ccccc23)NC(=O)c2ccccn2)cc1 | 8.22 | – | 8.35 | – | –
COc1ccc(Cn2c(CCc3ccccc3)nnc2[C@H](N)Cc2c[nH]c3ccccc23)cc1 | – | – | – | – | < 6.00
COc1ccc(Cn2c(CCc3ccccc3)nnc2[C@@H](Cc2c[nH]c3ccccc23)NC(=O)c2ccncc2)cc1 | 6.08 | – | – | – | 6.66
COc1ccc(Cn2c(CCc3ccccc3)nnc2[C@@H](Cc2c[nH]c3ccccc23)NC(=O)c2cccnc2)cc1 | 6.39 | 1.61 | 6.47 | 1.57 | 6.91
COc1ccc(Cn2c(CCc3ccccc3)nnc2[C@@H](Cc2c[nH]c3ccccc23)NC(=O)c2cncc(Br)c2)cc1 | 6.65 | 1.85 | 7.06 | 1.85 | 7.08
COc1ccc(Cn2c(CCc3ccccc3)nnc2[C@@H](Cc2c[nH]c3ccccc23)NC(=O)c2cccnc2Br)cc1 | 6.71 | 1.76 | 6.29 | 1.66 | 6.60
COc1ccc(Cn2c(CCc3ccccc3)nnc2[C@@H](Cc2c[nH]c3ccccc23)NC(=O)c2ccc(Cl)nc2)cc1 | 6.11 | 1.8 | 6.00 | 1.52 | 6.89
COc1ccc(Cn2c(CCc3ccccc3)nnc2[C@@H](Cc2c[nH]c3ccccc23)NC(=O)c2cccnc2N)cc1 | 6.37 | 1.58 | 6.17 | 1.35 | 6.42
COc1ccc(Cn2c(CCc3ccccc3)nnc2[C@@H](Cc2c[nH]c3ccccc23)NC(=O)c2ncccc2F)cc1 | 8.06 | 1.73 | 8.15 | 1.67 | 8.52
COc1ccc(Cn2c(CCc3ccccc3)nnc2[C@@H](Cc2c[nH]c3ccccc23)NC(=O)c2cccc(F)n2)cc1 | 8.68 | 1.84 | 8.68 | 1.67 | 8.70
COc1ccc(Cn2c(CCc3ccccc3)nnc2[C@@H](Cc2c[nH]c3ccccc23)NC(=O)c2ncc(F)cc2F)cc1 | 8.55 | 1.82 | 8.34 | 1.65 | 8.40
COc1ccc(Cn2c(CCc3ccccc3)nnc2[C@@H](Cc2c[nH]c3ccccc23)NC(=O)c2cccc(C)n2)cc1 | 8.12 | 1.82 | 8.27 | 1.74 | 8.47
COc1ccc(Cn2c(CCc3ccccc3)nnc2[C@@H](Cc2c[nH]c3ccccc23)NC(=O)c2cccc(OC)n2)cc1 | 8.05 | 1.86 | 8.11 | 1.76 | 8.70
COc1ccc(Cn2c(CCc3ccccc3)nnc2[C@@H](Cc2c[nH]c3ccccc23)NC(=O)c2cccc(N)n2)cc1 | 7.68 | 1.55 | 7.60 | 1.5 | 8.22
COc1ccc(Cn2c(CCc3ccccc3)nnc2[C@@H](Cc2c[nH]c3ccccc23)NC(=O)c2ncccc2O)cc1 | 6.97 | 1.86 | 6.78 | 1.82 | 6.62
COc1ccc(Cn2c(CCc3ccccc3)nnc2[C@@H](Cc2c[nH]c3ccccc23)NC(=O)c2cccc[n+]2[O-])cc1 | 7.10 | 1.73 | 6.95 | 1.59 | 7.38
COc1ccc(Cn2c(CCc3ccccc3)nnc2[C@@H](Cc2c[nH]c3ccccc23)NC(=O)c2ccc(N3CCCC3)cn2)cc1 | 5.92 | 1.76 | 5.67 | 1.8 | 7.19
COc1ccc(Cn2c(CCc3ccccc3)nnc2[C@@H](Cc2c[nH]c3ccccc23)NC(=O)c2ncccc2C(=O)c2ccccc2)cc1 | 6.50 | 1.88 | 6.64 | 1.83 | 6.62
COc1ccc(Cn2c(CCc3ccccc3)nnc2[C@@H](Cc2c[nH]c3ccccc23)NC(=O)c2cc3ccccc3cn2)cc1 | 6.90 | 1.9 | 6.39 | 1.87 | 7.00
